One block for each molecule: values may come before it. Ends that are not written are not given here. * marks the point of attachment. Biotin = O=C1N[C@H]2[C@H](CS[C@H]2CCCCC(=O)*)N1
Tests used:
AXIN2, CD44, PARP, ABC = test: Immunoblots of β-catenin–dependent cell lines Colo320 and HCT116; format: cell-based, human; conditions: Colo320 and HCT116, 24 and 48 hours
Summary of the method: (§1)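 HCT116 (McCoy's), Colo320 (RPMI 1640) and RKO (DMEM) were grown with 10% FBS at 37°C, 5% CO2, with DMSO as vehicle. Membranes were probed overnight at 4°C with primary antibodies in blocking buffer, then HRP secondary, and detected by chemiluminescence. Densitometry was normalized to actin.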

[1] = biological target: T1, β-catenin complexes with E-cadherin (Homo sapiens, UniProt P35222); test: β-catenin Co-IP assay in DLD-1 cells; format: cell-based
T1 sequence (P35222 2-781 limits assumed): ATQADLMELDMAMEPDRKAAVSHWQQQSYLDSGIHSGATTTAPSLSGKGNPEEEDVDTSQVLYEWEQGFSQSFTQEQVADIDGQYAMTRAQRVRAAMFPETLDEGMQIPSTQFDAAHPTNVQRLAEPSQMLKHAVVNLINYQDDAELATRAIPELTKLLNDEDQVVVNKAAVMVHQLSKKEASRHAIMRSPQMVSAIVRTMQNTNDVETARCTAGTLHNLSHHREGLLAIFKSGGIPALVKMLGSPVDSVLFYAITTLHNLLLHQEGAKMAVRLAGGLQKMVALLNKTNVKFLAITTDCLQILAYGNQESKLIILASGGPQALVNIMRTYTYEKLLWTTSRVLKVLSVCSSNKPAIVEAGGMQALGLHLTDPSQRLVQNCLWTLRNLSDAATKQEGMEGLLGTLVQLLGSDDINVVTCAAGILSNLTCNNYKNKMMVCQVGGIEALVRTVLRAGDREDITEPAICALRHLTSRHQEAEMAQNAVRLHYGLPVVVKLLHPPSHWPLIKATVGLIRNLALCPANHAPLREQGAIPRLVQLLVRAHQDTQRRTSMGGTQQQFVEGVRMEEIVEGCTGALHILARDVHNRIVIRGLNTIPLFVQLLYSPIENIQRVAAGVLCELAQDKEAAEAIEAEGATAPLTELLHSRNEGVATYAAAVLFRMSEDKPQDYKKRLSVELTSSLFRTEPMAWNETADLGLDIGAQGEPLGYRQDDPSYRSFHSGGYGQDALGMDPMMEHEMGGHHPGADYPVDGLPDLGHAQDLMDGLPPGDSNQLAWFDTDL
T1 sequence (P12830 155-882 partner): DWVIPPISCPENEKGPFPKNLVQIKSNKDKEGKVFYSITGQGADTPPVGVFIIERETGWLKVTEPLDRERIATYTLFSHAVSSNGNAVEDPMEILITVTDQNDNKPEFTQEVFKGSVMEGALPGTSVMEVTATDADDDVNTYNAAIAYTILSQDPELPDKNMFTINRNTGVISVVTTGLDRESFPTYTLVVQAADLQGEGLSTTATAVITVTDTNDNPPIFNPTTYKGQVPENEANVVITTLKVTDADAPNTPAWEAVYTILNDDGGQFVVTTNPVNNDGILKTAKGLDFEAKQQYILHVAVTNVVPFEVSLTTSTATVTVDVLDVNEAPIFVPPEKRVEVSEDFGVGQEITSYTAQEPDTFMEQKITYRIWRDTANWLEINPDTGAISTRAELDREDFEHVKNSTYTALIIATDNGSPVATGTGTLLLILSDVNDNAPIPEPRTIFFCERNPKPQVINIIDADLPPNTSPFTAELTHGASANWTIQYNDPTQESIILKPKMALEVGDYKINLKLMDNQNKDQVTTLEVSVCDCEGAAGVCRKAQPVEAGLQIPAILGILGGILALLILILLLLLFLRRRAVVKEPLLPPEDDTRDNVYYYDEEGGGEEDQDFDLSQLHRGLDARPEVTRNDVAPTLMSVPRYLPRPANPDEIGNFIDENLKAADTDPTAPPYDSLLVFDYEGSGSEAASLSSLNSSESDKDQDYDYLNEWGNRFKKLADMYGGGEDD
Summary of the method: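 DLD-1 cells treated 16 h with DMSO vehicle or 1, 10 or 20 μM compound, then lysed in whole-cell lysis buffer. 800 μg extract incubated with 3.5 μg anti-β-catenin, with normal rabbit IgG as negative control. Protein G magnetic beads added for 1 h at 4°C, washed four times (150 mM NaCl) and eluted in reducing buffer. 2% input included. Immunoblotting used chemiluminescence and actin-normalised densitometry.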

AXIN2, CD44, PARP = test: Immunoblots of β-catenin–independent cell line RKO; format: cell-based, human; conditions: RKO cells
Summary of the method: as §1

β-catenin/BCL9 complexes = biological target: T2, β-catenin/BCL9 complexes (Homo sapiens, UniProt P35222); test: BCL9 Co-IP assay in Colo320 and HCT116 cells; format: cell-based; conditions: Colo320 and HCT116, 16 hours
T2 sequence (P35222 2-781 limits assumed): T1 sequence (P35222 2-781 limits assumed)
Summary of the method: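 Colo320 and HCT116 cells (with 4T1) were treated for 16 h with DMSO vehicle or 1, 10 or 20 μM compound. Nuclei were isolated and digested with hypotonic and digestion buffers, and nuclear protein was quantified by Bradford. 800 μg nuclear extract was immunoprecipitated overnight at 4°C with 3.5 μg anti-BCL9, with normal rabbit IgG as negative control, then immunoblotted.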

[2] = system: Wnt target genes AXIN2 and CD44; test: RT-qPCR of Wnt target genes in Colo320 and HCT116 cells; format: cell-based, human; conditions: 10 or 20 μM for 6, 24, and 48 hours
Summary of the method: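 Colo320 and HCT116 cells treated with DMSO vehicle or 10 or 20 μM compound for 6, 24 and 48 h. Total RNA isolated with TRIzol, reverse-transcribed, and SYBR Green qPCR run. Expression normalised to B2M and PMM1 or GAPDH by the ΔΔCT method.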

[3] = system: Wnt transcriptional activity; test: Dual-luciferase Wnt reporter assay in Colo320 and HCT116 cells; format: cell-based, human; conditions: 16 hours, versus vehicle
Summary of the method: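 Stable reporter cells came from lentiviral transduction: firefly luciferase under a 7XTCF promoter and Renilla luciferase under an EF1alpha promoter. 30,000 cells/well were treated 16 h with DMSO vehicle or increasing compound concentrations. Firefly and Renilla signals were read by Dual-Glo, in triplicate.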

Colo320 and HCT116 cells = test: Proliferation assay, β-catenin–dependent cell lines; format: cell-based, human; conditions: 5, 10, or 20 μM; 24, 48, 72, and 96 hours
Summary of the method: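 Colo320, HCT116 and RKO cells were seeded in triplicate at 3000 cells/well and treated with DMSO vehicle or 5, 10 or 20 μM compound. Proliferation was measured by CellTiter-Glo 2.0 luminescence, relative to the respective baseline readings.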

HCT116 and Colo320 cells = test: Viability assay; format: cell-based, human; conditions: 48 hours; for cell viability compared to vehicle controls: 20 μM; for effect of addition of cholesterol on viability: 20 μM compound ± cholesterol 20 μM
Summary of the method: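 HCT116 and Colo320 cells were treated 48 h with the indicated agents at 20 μM, including water-soluble cholesterol, alone or combined. Viability was measured by CellTiter-Glo luminescence in triplicate and expressed relative to vehicle-treated cells.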

[4] = biological target: human CTNNB1 region 141-305 (short protein) (human) (UniProt P35222); test: ITC
HCT116 cells = test: Fluorescent staining of lipids and cholesterol in HCT116 cells; format: cell-based, human; conditions: treated for 24 and 48 hours
Summary of the method: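 HCT116 cells in glass-bottomed dishes treated with vehicle or 20 μM compound for 4, 8, 24 and 48 h. Fixed in 4% paraformaldehyde, stained with 2 μM BODIPY 493/503 for 15 min plus DAPI (1 μg/ml). Cholesterol stained with a filipin III kit. For localisation at 48 h, filipin was combined with anti-SERCA-ATPase (ER) or LipidSpot (lipid droplets). Imaged with a ×40 dry objective.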

[5] = biological target: T3, full-length recombinant β-catenin (1 to 781 amino acids, 88 kDa) (human, UniProt P35222 1-781); test: AlphaScreen or HTRF
T3 sequence: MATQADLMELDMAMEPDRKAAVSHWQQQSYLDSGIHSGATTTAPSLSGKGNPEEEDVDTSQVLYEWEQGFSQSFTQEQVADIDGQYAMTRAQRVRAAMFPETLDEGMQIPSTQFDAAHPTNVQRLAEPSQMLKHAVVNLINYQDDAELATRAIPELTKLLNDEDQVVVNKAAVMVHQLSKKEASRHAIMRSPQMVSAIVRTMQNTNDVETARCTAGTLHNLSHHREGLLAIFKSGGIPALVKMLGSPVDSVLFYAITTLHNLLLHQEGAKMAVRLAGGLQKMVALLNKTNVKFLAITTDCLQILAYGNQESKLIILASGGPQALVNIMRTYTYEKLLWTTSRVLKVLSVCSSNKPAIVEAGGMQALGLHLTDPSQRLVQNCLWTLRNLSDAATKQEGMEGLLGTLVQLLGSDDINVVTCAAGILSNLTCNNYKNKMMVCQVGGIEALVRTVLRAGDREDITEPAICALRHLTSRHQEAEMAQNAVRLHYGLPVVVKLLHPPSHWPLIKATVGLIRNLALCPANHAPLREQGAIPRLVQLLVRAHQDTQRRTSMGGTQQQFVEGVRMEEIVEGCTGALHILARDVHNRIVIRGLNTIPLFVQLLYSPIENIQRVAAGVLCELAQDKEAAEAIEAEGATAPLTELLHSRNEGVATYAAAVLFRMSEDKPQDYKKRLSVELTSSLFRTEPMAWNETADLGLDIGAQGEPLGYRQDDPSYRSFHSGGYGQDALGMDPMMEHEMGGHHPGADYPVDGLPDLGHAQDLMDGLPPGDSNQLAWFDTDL

Molecule: O=C1[C@H](Cc2ccc(O)cc2)N2C(=O)CCN(C(=O)NCc3ccccc3)[C@H]2CN1Cc1cccc2ccccc12 [ICG-001, reference compound]
cell viability compared to vehicle controls (HCT116 and Colo320 cells): significantly reduced cell viability | inhibition of Wnt signaling (firefly/renilla luciferase ratio) [3]: significantly inhibited Wnt signaling

Molecule: CC[C@H](C)C(=O)O[C@H]1C[C@@H](C)C=C2C=C[C@H](C)[C@H](CC[C@@H]3C[C@@H](O)CC(=O)O3)[C@H]21 [lovastatin]
effect of addition of cholesterol on viability (HCT116 and Colo320 cells): did not affect the viability | cell viability compared to vehicle controls (HCT116 and Colo320 cells): significantly reduced cell viability

Molecule: CC(C)c1cc(C(C)C)c(CC(=O)NS(=O)(=O)Oc2c(C(C)C)cccc2C(C)C)c(C(C)C)c1 [avasimibe]
effect of addition of cholesterol on viability (HCT116 and Colo320 cells): did not affect the viability | cell viability compared to vehicle controls (HCT116 and Colo320 cells): significantly reduced cell viability

Molecule: nonbiotinylated BCL9-HD2 peptide
Kd [4]: 2740 nM

Molecule: CCN(CC)CCO[C@H]1CC[C@@]2(C)C(=CC[C@@H]3[C@@H]2CC[C@]2(C)C(=O)CC[C@@H]32)C1.Cl [U-18666A]
intracellular lipids (BODIPY) (HCT116 cells): substantial intracellular lipid accumulation

B1: N-terminal biotinylated BCL9-HD2 peptide (peptide)
peptide: Biotin-LSQEQLEHRERSLQTLRDIQRM
binding result [5]: binds

More lines, main results first:

PARP cleavage (AXIN2, CD44, PARP): minor PARP cleavage at 10 and 20 μM | concentration inhibiting β-catenin/BCL9 complexes in Co-IP (β-catenin/BCL9 complexes): 1 µM
Molecule: O=C(Nc1ccccc1Oc1nc2ccccc2n2cnnc12)c1cccs1 [C-2]
PARP cleavage (AXIN2, CD44, PARP, ABC): increased the cleavage of poly(adenosine diphosphate–ribose) polymerase (PARP) | abundance of active β-catenin (ABC) (AXIN2, CD44, PARP, ABC): decreased abundance of “active” dephosphorylated β-catenin | protein expression of AXIN2 and CD44 (AXIN2, CD44, PARP, ABC): significantly decreased the protein expression of AXIN2 and CD44 | disruption of β-catenin complexes with E-cadherin [1]: Neither compound disrupted the ability of β-catenin to form complexes with E-cadherin | expression of AXIN2 or CD44 protein (AXIN2, CD44, PARP): did not affect their expression of AXIN2 or CD44 protein | expression of AXIN2 and CD44 mRNAs [2]: significantly inhibited the expression of AXIN2 and CD44 mRNAs | inhibition of Wnt signaling (firefly/renilla luciferase ratio) [3]: significantly inhibited Wnt signaling | proliferation (Colo320 and HCT116 cells): significantly reduced the proliferation

concentration inhibiting β-catenin/BCL9 complexes in Co-IP (β-catenin/BCL9 complexes): 20 µM
Molecule: COc1ccc(C)cc1CN1CCC(c2cc3ncccc3cn2)CC1 [C-3]
